In ChEMBL document CHEMBL1156597, “Structure-activity relationship of kahalalide F synthetic analogues” (J Med Chem, 2008):

Legend:
SK-MEL-28 [1] = experiment: Cytotoxicity against human SK-MEL-28 cells
HT-29 = experiment: Cytotoxicity against human HT29 cells after 48 hrs by SRB assay; format: functional, cell-based; conditions: Homo sapiens, HT-29, 48 h; for CC50: read-out: LC50 (the source's name)
How it was run: (§1)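 Cells grown in RPMI 1640 with 10% FBS and penicillin/streptomycin at 37 °C and 5% CO₂, trypsinized, then seeded at 5 × 10³/well. After 18 h drug-free attachment, samples in DMSO/EtOH/PBS (0.5:0.5:99) were added for 48 h continuous exposure. Cells were fixed with cold TCA (1 h, 4 °C) and stained with SRB (10 min). Tris-solubilized stain read at 490 nm. Triplicate wells, mean ± SD; GI₅₀ derived.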

DU-145 = experiment: Cytotoxicity against human DU145 cells after 48 hrs by SRB assay; format: functional, cell-based; conditions: Homo sapiens, DU-145, 48 h; for CC50: read-out: LC50 (the source's name)
How it was run: as §1

SK-BR-3 = experiment: Cytotoxicity against human SKBR3 cells after 48 hrs by SRB assay; format: functional; conditions: SK-BR-3, 48 h; for GI50: read-out: GI50; for CC50: read-out: LC50 (the source's name)
How it was run: as §1

LoVo [2] = experiment: Cytotoxicity against human doxorubicin resistant LoVo cells after 48 hrs by SRB assay; format: functional; conditions: for CC50: read-out: LC50 (the source's name)
How it was run: as §1

PANC-1 = experiment: Cytotoxicity against human PANC1 cells after 48 hrs by SRB assay; format: functional; conditions: PANC-1, 48 h; for CC50: read-out: LC50 (the source's name)
How it was run: as §1

[3] = Cytotoxicity against human HeLa-APL cells after 48 hrs by SRB assay; format: functional
How it was run: as §1

LNCaP = experiment: Cytotoxicity against human LNcaP cells after 48 hrs by SRB assay; format: functional; conditions: for CC50: read-out: LC50 (the source's name)
How it was run: as §1

[4] = Cytotoxicity against human IGROV cells after 48 hrs by SRB assay; format: functional; conditions: for CC50: read-out: LC50 (the source's name)
How it was run: as §1

K562 = experiment: Cytotoxicity against human K562 cells after 48 hrs by SRB assay; format: functional; conditions: K562, 48 h, read-out: LC50 (the source's name)
How it was run: as §1

SK-MEL-28 [5] = experiment: Cytotoxicity against human SK-MEL-28 cells after 48 hrs by SRB assay; format: functional, cell-based; conditions: Homo sapiens, SK-MEL-28, 48 h; for CC50: read-out: LC50 (the source's name)
How it was run: as §1

[6] = Cytotoxicity against human IGROV-ET cells after 48 hrs by SRB assay; format: functional; conditions: for CC50: read-out: LC50 (the source's name)
How it was run: as §1

HeLa = experiment: Cytotoxicity against human HeLa cells after 48 hrs by SRB assay; format: functional; conditions: for CC50: read-out: LC50 (the source's name)
How it was run: as §1

LoVo [7] = experiment: Cytotoxicity against human LoVo cells after 48 hrs by SRB assay; format: functional; conditions: for CC50: read-out: LC50 (the source's name)
A549 = experiment: Cytotoxicity against human A549 cells after 48 hrs by SRB assay; format: functional, cell-based; conditions: Homo sapiens, A549, 48 h
How it was run: as §1

Structure (SMILES): C/C=C1\NC(=O)[C@H](Cc2ccccc2)NC(=O)[C@@H](C(C)C)NC(=O)[C@@H]([C@H](C)CC)NC(=O)[C@H](NC(=O)[C@H](NC(=O)[C@H]2CCCN2C(=O)[C@H](NC(=O)[C@@H](NC(=O)[C@@H](NC(=O)[C@H](NC(=O)CCCC(C)C)C(C)C)[C@@H](C)O)C(C)C)C(C)C)[C@H](C)CC)[C@H](C)OC(=O)[C@H](C(C)C)NC1=O
- IC50 (SK-MEL-28 [1]): 3670 nM
- IC50 (HT-29): 3670 nM
- IC50 (DU-145): 3670 nM

Structure (SMILES): C/C=C1\NC(=O)[C@H](Cc2ccccc2)NC(=O)[C@@H](C(C)C)NC(=O)[C@@H]([C@H](C)CC)NC(=O)[C@H](NC(=O)[C@H](NC(=O)[C@H](CCCNC(=O)CCOCCOCCN)NC(=O)[C@H]2CCCN2C(=O)[C@H](NC(=O)[C@@H](NC(=O)[C@@H](NC(=O)[C@H](NC(=O)CCCC(C)C)C(C)C)[C@@H](C)O)C(C)C)C(C)C)[C@H](C)CC)[C@H](C)OC(=O)[C@H](C(C)C)NC1=O
- CC50 (HT-29): 390 nM
- TGI (SK-BR-3): 235 nM
- GI50 (SK-BR-3): 248 nM
- CC50 (SK-BR-3): 111 nM
- CC50 (LoVo [2]): 29.5 nM
- GI50 (PANC-1): 1250 nM
- TGI (PANC-1): 1060 nM
- CC50 (PANC-1): 1600 nM
- GI50 [3]: 515 nM
- LC50 (concentration giving 50% net cell kill) [3]: 852 nM
- TGI [3]: 658 nM
- CC50 (LNCaP): 866 nM
- GI50 [4]: 134 nM
- GI50 ([4]; read-out: GI50): 176 nM
- CC50 [4]: 262 nM
- CC50 (K562): 159 nM
- GI50 (SK-MEL-28 [5]): 956 nM
- GI50 (SK-MEL-28 [5]; read-out: GI50): 952 nM
- CC50 (SK-MEL-28 [5]): 954 nM
- GI50 [6]: 287 nM
- GI50 ([6]; read-out: GI50): 195 nM
- CC50 [6]: 510 nM
- GI50 (HeLa): 711 nM
- TGI (HeLa): 942 nM
- CC50 (HeLa): 944 nM
- GI50 (DU-145): 852 nM
- GI50 (DU-145; read-out: GI50): 738 nM
- CC50 (DU-145): 982 nM
- CC50 (LoVo [7]): 301 nM
- GI50 (A549): 595 nM
- LC50 (A549): 350 nM
- GI50 (A549; read-out: GI50): 4920 nM

Structure (SMILES): C/C=C1\NC(=O)[C@H](Cc2ccccc2)NC(=O)[C@@H](C(C)C)NC(=O)[C@@H](C(C)C)NC(=O)[C@H](NC(=O)[C@H](NC(=O)[C@H](CCCN)NC(=O)[C@H]2CCCN2C(=O)[C@H](NC(=O)[C@@H](NC(=O)[C@@H](NC(=O)[C@H](NC(=O)CCCC(C)C)C(C)C)[C@@H](C)O)C(C)C)C(C)C)C(C)C)[C@H](C)OC(=O)[C@H](C(C)C)NC1=O
- GI50 (HT-29): 2500 nM
- TGI (HT-29): 2810 nM
- CC50 (HT-29): 3160 nM
- TGI (SK-BR-3): 2310 nM
- GI50 (SK-BR-3): 2120 nM
- CC50 (SK-BR-3): 1450 nM
- GI50 (LoVo [2]): 1430 nM
- TGI (LoVo [2]): 1670 nM
- CC50 (LoVo [2]): 1940 nM
- GI50 (PANC-1): 4710 nM
- TGI (PANC-1): 3910 nM
- CC50 (PANC-1): 2190 nM
- GI50 [3]: 2730 nM
- LC50 (concentration giving 50% net cell kill) [3]: 1690 nM
- TGI [3]: 2790 nM
- GI50 (LNCaP): 2340 nM
- TGI (LNCaP): 1960 nM
- CC50 (LNCaP): 1160 nM
- CC50 [4]: 762 nM
- CC50 (K562): 2500 nM
- TGI (SK-MEL-28 [5]): 1650 nM
- GI50 (SK-MEL-28 [5]; read-out: GI50): 1640 nM
- CC50 (SK-MEL-28 [5]): 1660 nM
- CC50 [6]: 719 nM
- GI50 (HeLa): 1400 nM
- TGI (HeLa): 1260 nM
- CC50 (HeLa): 1120 nM
- TGI (DU-145): 1180 nM
- GI50 (DU-145; read-out: GI50): 1360 nM
- CC50 (DU-145): 1020 nM
- GI50 (LoVo [7]): 2460 nM
- TGI (LoVo [7]): 2460 nM
- CC50 (LoVo [7]): 2480 nM
- LC50 (A549): 2000 nM
- TGI (A549): 3790 nM
- GI50 (A549; read-out: GI50): 2400 nM
